This note sets out measurements from ChEMBL document CHEMBL3627614, “Structure-based design, synthesis, X-ray studies, and biological evaluation of novel HIV-1 protease inhibitors containing isophthalamide-derived P2-ligands” (Bioorg Med Chem Lett, 2015).

Broadly, the Ki is a measure of affinity in units of concentration, obtained from inhibition or displacement. Low values mean tighter binding, high ones weaker binding. The term IC50 denotes the concentration that gives 50% inhibition.

Molecules are shown by their SMILES.

In one assay the target is Protease (Human immunodeficiency virus 1, UniProt Q9YQ12). Put plainly: Inhibition of HIV-1 protease by fluorometric assay.
Chain of Protease (Q9YQ12 whole entry): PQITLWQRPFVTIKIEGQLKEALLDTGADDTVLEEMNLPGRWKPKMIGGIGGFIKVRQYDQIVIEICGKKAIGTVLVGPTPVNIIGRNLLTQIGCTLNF
Conditions: not given
An outline of the steps: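 Run by a previously published protease assay protocol, with inhibitory potency reported as the inhibition constant Ki.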
`CCCNC(=O)c1cccc(C(=O)N[C@@H](Cc2ccccc2)[C@H](O)CN(CC(C)C)S(=O)(=O)c2ccc(OC)cc2)c1` displayed an inhibitory constant (Ki) of 25.1 nM.

`COC[C@H]1C[C@@H](O)CN1C(=O)c1cccc(C(=O)N[C@@H](Cc2ccccc2)[C@H](O)CN(CC(C)C)S(=O)(=O)c2ccc(OC)cc2)c1` displayed a Ki of 0.27 nM.

With `CCCN(CCC)C(=O)c1cccc(C(=O)N[C@@H](Cc2ccccc2)[C@H](O)CN(CC(C)C)S(=O)(=O)c2ccc(OC)cc2)c1`, the affinity, expressed as Ki, was 12.4 nM.

With `Cc1coc(CN(C)C(=O)c2cccc(C(=O)N[C@@H](Cc3ccccc3)[C@H](O)CN(CC(C)C)S(=O)(=O)c3ccc(CO)cc3)c2)n1`, the Ki came to 0.63 nM.

The molecule `CCCN(C)C(=O)c1cc(NC)cc(C(=O)N[C@@H](Cc2ccccc2)[C@H](O)CN(CC(C)C)S(=O)(=O)c2ccc(OC)cc2)c1` yielded a Ki of 158 nM.

As to `COC[C@@H]1C[C@H](O)CN1C(=O)c1cccc(C(=O)N[C@@H](Cc2ccccc2)[C@H](O)CN(CC(C)C)S(=O)(=O)c2ccc(OC)cc2)c1`, the affinity, expressed as Ki, was 1.5 nM.

As to `CCCN(C)C(=O)c1cc(OC)cc(C(=O)N[C@@H](Cc2ccccc2)[C@H](O)CN(CC(C)C)S(=O)(=O)c2ccc(OC)cc2)c1`, affinity was put at a Ki of 20.4 nM.

In the case of `COc1ccc(S(=O)(=O)N(CC(C)C)C[C@@H](O)[C@H](Cc2ccccc2)NC(=O)c2cc(C)cc(C(=O)N(C)Cc3nc(C)oc3C)c2)cc1`, the affinity corresponds to a Ki of 0.21 nM.

With `COC[C@@H]1C[C@@H](O)CN1C(=O)c1cccc(C(=O)N[C@@H](Cc2ccccc2)[C@H](O)CN(CC(C)C)S(=O)(=O)c2ccc(OC)cc2)c1`, the Ki amounted to 2.85 nM.

In turn, `COc1ccc(S(=O)(=O)N(CC(C)C)C[C@@H](O)[C@H](Cc2ccccc2)NC(=O)c2cccc(C(=O)N3CCOCC3)c2)cc1` yielded a Ki of 0.42 nM.

Regarding `COc1ccc(S(=O)(=O)N(CC(C)C)C[C@@H](O)[C@H](Cc2ccccc2)NC(=O)c2cccc(C(=O)N3CCN(C)CC3)c2)cc1`, the Ki was determined as 0.54 nM.

Take `COc1ccc(S(=O)(=O)N(CC(C)C)C[C@@H](O)[C@H](Cc2ccccc2)NC(=O)c2cccc(C(=O)N(C)Cc3nc(C)oc3C)c2)cc1`: the Ki worked out at 0.17 nM.

Turning to `CCCN(C)C(=O)c1cccc(C(=O)N[C@@H](Cc2ccccc2)[C@H](O)CN(CC(C)C)S(=O)(=O)c2ccc(OC)cc2)c1`, the Ki came out at 5.1 nM.

For `COCc1coc(CN(C)C(=O)c2cccc(C(=O)N[C@@H](Cc3ccccc3)[C@H](O)CN(CC(C)C)S(=O)(=O)c3ccc(OC)cc3)c2)n1`, the Ki was 0.31 nM.

In turn, `COC[C@H]1C[C@H](O)CN1C(=O)c1cccc(C(=O)N[C@@H](Cc2ccccc2)[C@H](O)CN(CC(C)C)S(=O)(=O)c2ccc(OC)cc2)c1` had a Ki of 0.27 nM.

Another assay deals with Human immunodeficiency virus 1. In words: Antiviral activity against HIV-1 LAI infected in MT-2 cells measured after 7 days by MTT assay. Type of assay: functional, organism-based. The note with it: Human immunodeficiency virus 1, LAI, MT2, 168 h.
On to `COC[C@H]1C[C@@H](O)CN1C(=O)c1cccc(C(=O)N[C@@H](Cc2ccccc2)[C@H](O)CN(CC(C)C)S(=O)(=O)c2ccc(OC)cc2)c1`, for which the IC50 stood at 190 nM.

`CCCN(CCC)C(=O)c1cccc(C(=O)N[C@@H](Cc2ccccc2)[C@H](O)CN(CC(C)C)S(=O)(=O)c2ccc(OC)cc2)c1`: the IC50 is greater than 1000 nM.

As to `COC[C@@H]1C[C@H](O)CN1C(=O)c1cccc(C(=O)N[C@@H](Cc2ccccc2)[C@H](O)CN(CC(C)C)S(=O)(=O)c2ccc(OC)cc2)c1`, the IC50 was greater than 1000 nM.

In turn, `COc1ccc(S(=O)(=O)N(CC(C)C)C[C@@H](O)[C@H](Cc2ccccc2)NC(=O)c2cc(C)cc(C(=O)N(C)Cc3nc(C)oc3C)c2)cc1` came in with an IC50 of 31 nM.

As for `COC[C@@H]1C[C@@H](O)CN1C(=O)c1cccc(C(=O)N[C@@H](Cc2ccccc2)[C@H](O)CN(CC(C)C)S(=O)(=O)c2ccc(OC)cc2)c1`, the half-inhibitory concentration (IC50) was 178 nM.

The molecule `COc1ccc(S(=O)(=O)N(CC(C)C)C[C@@H](O)[C@H](Cc2ccccc2)NC(=O)c2cccc(C(=O)N3CCOCC3)c2)cc1` returned an IC50 of 25 nM.

For `COc1ccc(S(=O)(=O)N(CC(C)C)C[C@@H](O)[C@H](Cc2ccccc2)NC(=O)c2cccc(C(=O)N3CCN(C)CC3)c2)cc1`, half-maximal inhibition (IC50) required 45 nM.

The molecule `COc1ccc(S(=O)(=O)N(CC(C)C)C[C@@H](O)[C@H](Cc2ccccc2)NC(=O)c2cccc(C(=O)N(C)Cc3nc(C)oc3C)c2)cc1` had an IC50 of 14 nM.

`COCc1coc(CN(C)C(=O)c2cccc(C(=O)N[C@@H](Cc3ccccc3)[C@H](O)CN(CC(C)C)S(=O)(=O)c3ccc(OC)cc3)c2)n1` gave an IC50 of 25 nM.

`COC[C@H]1C[C@H](O)CN1C(=O)c1cccc(C(=O)N[C@@H](Cc2ccccc2)[C@H](O)CN(CC(C)C)S(=O)(=O)c2ccc(OC)cc2)c1` gave an IC50 of 389 nM.
